Like-named read-outs stand apart in the source and are kept apart here.
How the values were obtained:
hSULT2A1 [1] = target: T1, hSULT2A1 (Homo sapiens, UniProt Q06520); experiment: Structural modification of hSULT2A1 by quinones, proteolytic digestion and LC/MS; settings: 15 μM hSULT2A1 with 250 μM quinone, 1 h, pH 8.0, 25 °C
T1 sequence (Q06520 1-285): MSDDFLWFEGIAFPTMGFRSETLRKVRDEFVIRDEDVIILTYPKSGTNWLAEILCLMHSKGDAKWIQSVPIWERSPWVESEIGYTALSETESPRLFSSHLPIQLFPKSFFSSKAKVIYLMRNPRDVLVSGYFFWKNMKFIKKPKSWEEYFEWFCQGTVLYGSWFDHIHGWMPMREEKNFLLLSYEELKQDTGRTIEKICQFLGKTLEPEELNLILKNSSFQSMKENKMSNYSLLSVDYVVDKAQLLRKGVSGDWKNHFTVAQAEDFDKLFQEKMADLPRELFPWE
In short: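 Recombinant hSULT2A1 was expressed in E. coli BL21(DE3), purified, and desalted of DTT into 50 mM Tris-HCl pH 8.0. 15 μg enzyme was reacted with quinone (17:1 molar ratio), then alkylated with 45 mM final 4-vinylpyridine for 1 h. Digestion used 0.6 μg trypsin with 10% v/v acetonitrile at 37 °C for 16 h, plus 1 μg Glu-C where needed. Peptides were analysed by LC/MS.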

hSULT2A1 [2] = target: T1, hSULT2A1; experiment: Binding of PAP to quinone-pretreated hSULT2A1; settings: in the absence of DHEA; pretreatment with 10 μM quinone
In short: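 Purified recombinant hSULT2A1 was expressed in E. coli BL21(DE3) and pretreated with test compound for 1 h at 25 °C. It was then placed at 15 nM final (dimer) in 0.25 M potassium phosphate, pH 7.4, without DHEA, 20 min before titration. PAP was added to 0.5–300 μM final at 37 °C. Intrinsic fluorescence (ex 290/em 347 nm) was read 10 s after each addition, dilution-corrected, in duplicate. Dissociation constants were derived.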

hSULT2A1 [3] = target: T1, hSULT2A1; format: biochemical; settings: 100-fold dilution, 0.5 μM DHEA (Figure 4)
In short: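 E. coli-expressed, purified hSULT2A1 was preincubated with test compound for 1 h at 25 °C, then diluted 100-fold into a standard assay containing 0.5 μM 3H-DHEA. The mixture was prewarmed at 37 °C for 2 min, and the reaction was started with 30 ng of enzyme. It ran for 3 or 4 min at 37 °C to keep initial velocity. Runs were in triplicate, mean ± SD, compared with untreated enzyme by paired two-tailed t test (p < 0.05).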

Compound	Protein adducts at cysteines of hSULT2A1 (hSULT2A1 [1])	Binding of PAP to the pretreated enzyme (hSULT2A1 [2])	Catalytic activity of hSULT2A1 following preincubation with PBQ (hSULT2A1 [3]; PBQ 0.5 μM or 1.0 μM)	Catalytic activity of hSULT2A1 following preincubation with PBQ (hSULT2A1 [3]; PBQ 5.0 μM or higher)
4′-chlorophenyl-2,5-benzoquinone [4′-Cl-BQ]	protein adducts were observed at Cys55 and Cys199	no detectable binding of PAP	–	–
O=C1C=CC(=O)C(c2ccccc2Cl)=C1 [2′-Cl-BQ, 2′-chlorophenyl-2,5-benzoquinone]	protein adducts were observed at Cys55 and Cys199	no detectable binding of PAP	–	–
O=C1C=C(Cl)C(=O)C(c2ccc(Cl)cc2)=C1Cl [3,6,4′-triCl-BQ, 4′-chlorophenyl-3,6-dichloro-2,5-benzoquinone]	a dichlorinated adduct was found in the digested peptides containing Cys55 and Cys199	–	–	–
O=C1C=CC(=O)C(c2ccccc2)=C1 [PBQ, phenyl-2,5-benzoquinone]	protein adducts were observed at Cys55 and Cys199	–	increase in the catalytic activity	decreases in catalytic activity
